The target in series [1] is T1, ABCG2 (Homo sapiens, UniProt Q9UNQ0).
T1 sequence (Q9UNQ0 whole entry): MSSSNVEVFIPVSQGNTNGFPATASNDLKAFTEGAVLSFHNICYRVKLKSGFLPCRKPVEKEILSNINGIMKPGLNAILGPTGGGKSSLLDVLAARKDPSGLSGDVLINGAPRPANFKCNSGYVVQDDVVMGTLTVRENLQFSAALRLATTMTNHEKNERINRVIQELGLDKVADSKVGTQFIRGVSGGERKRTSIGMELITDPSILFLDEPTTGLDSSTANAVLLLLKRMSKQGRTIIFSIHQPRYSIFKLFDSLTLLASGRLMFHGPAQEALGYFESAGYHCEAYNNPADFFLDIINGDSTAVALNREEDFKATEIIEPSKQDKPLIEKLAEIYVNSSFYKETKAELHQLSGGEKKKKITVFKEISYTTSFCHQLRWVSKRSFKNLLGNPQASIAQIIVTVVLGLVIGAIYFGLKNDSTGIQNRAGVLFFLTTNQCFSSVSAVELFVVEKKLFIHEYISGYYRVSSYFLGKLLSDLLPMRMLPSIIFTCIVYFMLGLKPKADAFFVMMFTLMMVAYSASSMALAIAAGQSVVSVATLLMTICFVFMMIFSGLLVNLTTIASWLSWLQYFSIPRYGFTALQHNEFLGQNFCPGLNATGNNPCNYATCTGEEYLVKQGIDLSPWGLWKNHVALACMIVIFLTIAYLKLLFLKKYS
The experiment in a line: Activation of human ABCG2-mediated ATPase activity preincubated for 2 mins followed by ATP addition at 10 M and measured after 20 mins by colorimetric assay relative to control. More on the design: dose or concentration left out as unconfirmed. Conditions: read-out: Activity. The gist of the method: (§1)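 Total membrane vesicles from High-Five insect cells expressing human ABCG2 (hypotonic lysis, differential centrifugation), 10 μg protein/tube, in MES-Tris pH 6.8 buffer with KCl, MgCl2, NaN3, EGTA, ouabain, DTT. Compound in DMSO added ± sodium orthovanadate (0.3 mM), DMSO control. Preincubated 2 min at 37°C, then 5 mM ATP, 20 min. SDS stop, Pi measured colorimetrically. Three independent experiments in duplicate, mean ± SE.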

The target of series [2] is T1, ABCG2. The experiment in a line: Activation of human ABCG2-mediated ATPase activity preincubated for 2 mins followed by ATP addition at 2.5 M and measured after 20 mins by colorimetric assay relative to control. More on the design: dose or concentration left out as unconfirmed. Conditions: read-out: Activity. The gist of the method:
as §1

In series [3] the target is T1, ABCG2. The experiment in a line: Effect on human ABCG2 transporter preincubated for 2 mins followed by ATP addition assessed as basal ATPase activity at 100 nM and measured after 20 mins by colorimetric assay relative to control. Conditions: read-out: Activity. Put shortly: as §1
Another series deals with T2, Adenosine receptor A3 (Homo sapiens, UniProt P0DMS8).
T2 sequence (P0DMS8 whole entry): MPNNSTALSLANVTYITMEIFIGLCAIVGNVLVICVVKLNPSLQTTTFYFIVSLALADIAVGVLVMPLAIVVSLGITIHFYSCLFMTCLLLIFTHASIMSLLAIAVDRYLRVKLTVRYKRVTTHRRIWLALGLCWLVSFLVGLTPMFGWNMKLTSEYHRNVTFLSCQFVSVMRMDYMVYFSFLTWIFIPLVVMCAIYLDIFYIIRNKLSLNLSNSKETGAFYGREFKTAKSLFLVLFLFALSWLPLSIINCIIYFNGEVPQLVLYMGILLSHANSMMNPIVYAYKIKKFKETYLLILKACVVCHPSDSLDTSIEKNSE
The experiment in a line: Binding affinity towards human adenosine A3 receptor.

Series [4] addresses T1, ABCG2. The experiment in a line: Activation of human ABCG2-mediated ATPase activity preincubated for 2 mins followed by ATP addition at 100 nM and measured after 20 mins by colorimetric assay relative to control. Conditions: read-out: Activity. Put shortly:
as §1

The target in series [5] is T3, Broad substrate specificity ATP-binding cassette transporter ABCG2 (Homo sapiens, UniProt Q9UNQ0).
T3 sequence (Q9UNQ0 whole entry): T1 sequence (Q9UNQ0 whole entry)
The experiment in a line: Activation of human ABCG2-mediated ATPase activity preincubated for 2 mins followed by ATP addition and measured after 20 mins by colorimetric assay. The gist of the method:
as §1

The structures appear in SMILES notation. pEC50, pKi: −log10 of the molar value.

Regarding `CCCNc1nc(C#Cc2ccc(Cl)s2)nc2c1ncn2[C@@H]1O[C@H](C(=O)NC)[C@@H](O)[C@H]1O`, the activity at 20 min at ABCG2 [1] was determined as 122%; on ABCG2 [2], 124%. For `CNC(=O)[C@H]1O[C@@H](n2cnc3c(NC)nc(C#Cc4ccc(Cl)s4)nc32)[C@H](O)[C@@H]1O` the same measures were 122% and 112%.

`CNc1nc(C#Cc2ccc(Cl)s2)nc2c1ncn2[C@@H]1O[C@H](C(=O)OC)[C@@H](O)[C@H]1O`: the activity at 20 min, 0.1 µM at ABCG2 [3] is at most 30%. The molecule `Cn1cnc2c(NCCc3ccccc3)nc(C#Cc3ccc(Cl)s3)nc21` gave a pKi on Adenosine receptor A3 of at most 7.00. For the same molecule, the activity at 20 min, 0.1 µM at ABCG2 [4] came to 92.1%. For `COc1ccc(CCNC2=NC(I)=NC3=NC=CC32)cc1O` (centres undefined), the pKi on Adenosine receptor A3 was at most 7.00. Besides, on ABCG2 [4], the activity at 20 min, 0.1 µM is 79.6%.

Consider `Clc1cccc(CNC2=NC(C#Cc3ccc(Cl)s3)=NC3=NC=NC32)c1` (centres undefined), for which, at ABCG2 [4], the activity at 20 min, 0.1 µM is 40.5%. `COc1ccc(CCNC2=NC(C#Cc3ccc(Cl)s3)=NC3=NC=CC32)cc1O` (centres undefined) gave a negative-log Ki (pKi) at Adenosine receptor A3 of at most 7.00. In addition, on ABCG2 [4], the activity at 20 min, 0.1 µM was 104%.

`Clc1ccc(C#CC2=NC3=NC=NC3C(NCCc3ccccc3)=N2)s1` (centres undefined) gave a negative logarithm of the Ki (pKi) on Adenosine receptor A3 of at most 7.00. For the same molecule, at ABCG2 [4], the activity at 20 min, 0.1 µM worked out at 80.8%.

On Adenosine receptor A3, `Oc1ccc(CCNC2=NC(C#Cc3ccc(Cl)s3)=NC3=NC=NC32)cc1O` (centres undefined) showed a pKi of at most 7.00. For the same molecule, on ABCG2 [4], the activity at 20 min, 0.1 µM came to 95.9%. Regarding `CCOC(=O)[C@]12C[C@@H]1[C@@H](n1cnc3c(NC)nc(C#Cc4ccc(F)s4)nc31)[C@H](O)[C@@H]2O`, the activity at 20 min, 0.1 µM at ABCG2 [3] was at most 30%. As for `CNc1nc(C#Cc2ccc(Cl)s2)nc2c1ncn2[C@H]1[C@H](O)[C@H](O)[C@@]2(C(=O)OCCc3ccccc3)C[C@H]12`, the activity at 20 min, 0.1 µM at ABCG2 [3] is at most 30%. For the molecule `CNc1nc(C#Cc2ccc(Cl)s2)nc2c1ncn2[C@H]1[C@H](O)[C@H](O)[C@@]2(C(=O)OCCCc3ccccc3)C[C@H]12`, on ABCG2 [4], the activity at 20 min, 0.1 µM was 38.8%. In series [5], `CNC(=O)C1O[C@@H](n2cnc3c(NCc4cccc(I)c4)ncnc32)[C@H](O)[C@@H]1O` (single isomer, unassigned) showed a negative logarithm of the EC50 (pEC50) of 7.15. In addition, the values for the activity at 20 min at ABCG2 [1] and at ABCG2 [2] were 98.2% and 66.2%, respectively. `O[C@@H]1[C@H](O)C2CC2[C@H]1n1cnc2c(NCc3cccc(Cl)c3)nc(C#Cc3ccc(F)c(F)c3)nc21` (single isomer, unassigned) showed a negative logarithm of the Ki (pKi) on Adenosine receptor A3 of at most 7.00. Further, the values for the activity at 20 min at ABCG2 [1] and on ABCG2 [2] were 54.1% and 75.2%, respectively. For `CCOC(=O)C12CC1[C@@H](n1cnc3c(NC)nc(C#Cc4ccc(Cl)s4)cc31)[C@H](O)[C@@H]2O` (single isomer, unassigned), the activity at 20 min, 0.1 µM on ABCG2 [3] was at most 30%. Take `CCOC(=O)C12C[C@@H]1[C@@H](n1ccc3c(NCCCc4ccccc4)nc(C#Cc4ccccc4)nc31)[C@H](O)[C@@H]2O` (single isomer, unassigned): at ABCG2 [4], the activity at 20 min, 0.1 µM came to 37.9%. For the molecule `CCOC(=O)C12CC1[C@@H](n1ccc3c(NCC4CC4)nc(C#Cc4ccccc4)nc31)[C@H](O)[C@@H]2O` (single isomer, unassigned), at ABCG2 [3], the activity at 20 min, 0.1 µM was at most 30%.

For the molecule `CCOC(=O)C12CC1[C@@H](n1cnc3c(NCCc4ccc(O)c(OC)c4)nc(C#Cc4ccc(Cl)s4)nc31)[C@H](O)[C@@H]2O` (single isomer, unassigned), at ABCG2 [4], the activity at 20 min, 0.1 µM is 59.3%. For the molecule `CCOC(=O)C12CC1[C@@H](n1ccc3c(NC)nc(I)nc31)[C@H](O)[C@@H]2O` (single isomer, unassigned), the activity at 20 min, 0.1 µM on ABCG2 [3] was at most 30%. The same measure, in the same setting: then `CCOC(=O)C12CC1[C@@H](n1cnc3c(NC)cc(C#Cc4ccc(Cl)s4)nc31)[C@H](O)[C@@H]2O` (single isomer, unassigned), with at most 30%; and `CCCCOC(=O)C12CC1[C@@H](n1cnc3c(NC)nc(C#Cc4ccc(Cl)s4)nc31)[C@H](O)[C@@H]2O` (single isomer, unassigned), with at most 30%.

On to `CNC(=O)C12CC1[C@@H](n1cnc3c(NCc4cccc(Cl)c4)nc(C#Cc4ccc(Cl)s4)nc31)[C@H](O)[C@@H]2O` (single isomer, unassigned), for which the values for the activity at 20 min at ABCG2 [1] and on ABCG2 [2] were 92.9% and 97.5%, respectively. Consider `CNC(=O)C12CC1[C@@H](n1cnc3c(NC)nc(C#Cc4ccc(Cl)s4)nc31)[C@H](O)[C@@H]2O` (single isomer, unassigned), for which the activity at 20 min at ABCG2 [2] came out at 59.2%. `CCOC(=O)C12CC1[C@@H](n1ccc3c(NC4CC4)nc(C#Cc4ccccc4)nc31)[C@H](O)[C@@H]2O` (single isomer, unassigned): the activity at 20 min, 0.1 µM at ABCG2 [3] was at most 30%. Take `CCOC(=O)C12CC1[C@@H](n1ccc3c(NC)nc(C#Cc4ccccc4)nc31)[C@H](O)[C@@H]2O` (single isomer, unassigned): the activity at 20 min, 0.1 µM at ABCG2 [3] is at most 30%. Consider `CNc1nc(C#Cc2ccc(Cl)s2)nc2c1ncn2[C@@H]1C2CC2(C(=O)OC)[C@@H](O)[C@H]1O` (single isomer, unassigned), for which the activity at 20 min on ABCG2 [1] was determined as 79%; on ABCG2 [2], 89.1%. In the case of `CCCOC(=O)C12CC1[C@@H](n1cnc3c(NC)nc(C#Cc4ccc(Cl)s4)nc31)[C@H](O)[C@@H]2O` (single isomer, unassigned), the activity at 20 min, 0.1 µM on ABCG2 [4] is 33.9%. With `CNc1nc(C#Cc2ccc(Cl)s2)nc2c1ncn2[C@@H]1C2CC2(C(=O)Oc2ccccc2)[C@@H](O)[C@H]1O` (single isomer, unassigned), the activity at 20 min, 0.1 µM at ABCG2 [4] was 50.3%. As for `CCOC(=O)C12CC1[C@@H](n1ccc3c(NCCCc4ccc(OC)c(O)c4)nc(C#Cc4ccccc4)nc31)[C@H](O)[C@@H]2O` (single isomer, unassigned), the negative logarithm of the Ki (pKi) at Adenosine receptor A3 is at most 7.00. Moreover, on ABCG2 [4], the activity at 20 min, 0.1 µM is 55.9%. `CCOC(=O)C12CC1[C@@H](n1cnc3c(NCCc4ccc(OC)c(O)c4)nc(C#Cc4ccc(Cl)s4)nc31)[C@H](O)[C@@H]2O` (single isomer, unassigned): the activity at 20 min, 0.1 µM on ABCG2 [4] amounted to 64.3%. As to `CCCNc1nc(C#Cc2ccc(Cl)s2)nc2c1ncn2[C@@H]1C2CC2(C(=O)NC)[C@@H](O)[C@H]1O` (single isomer, unassigned), the figures for the activity at 20 min at ABCG2 [1] and at ABCG2 [2] were 40% and 77.9%, respectively. With `CCOC(=O)C12CC1[C@@H](n1ccc3c(NCCCc4ccccc4)nc(C#Cc4ccc(Cl)s4)nc31)[C@H](O)[C@@H]2O` (single isomer, unassigned), the activity at 20 min, 0.1 µM on ABCG2 [4] is 45.5%. Still for that read-out and setting: the value for `CCOC(=O)C12CC1[C@@H](n1ccc3c(NC)nc(C#Cc4ccc(Cl)s4)nc31)[C@H](O)[C@@H]2O` (single isomer, unassigned) was 41%. On to `CNc1nc(C#Cc2ccc(Cl)s2)nc2c1ncn2[C@@H]1C2CC2(C(=O)OCCC2CCCCC2)[C@@H](O)[C@H]1O` (single isomer, unassigned), for which the activity at 20 min, 0.1 µM at ABCG2 [3] was at most 30%. As for `CNc1nc(C#Cc2ccc(Cl)s2)nc2c1ncn2[C@@H]1C2CC2(C(=O)OC(C)C)[C@@H](O)[C@H]1O` (single isomer, unassigned), the activity at 20 min, 0.1 µM on ABCG2 [3] was at most 30%. On the same count and under the same terms, then `CNc1nc(C#Cc2ccc(Cl)s2)nc2c1ncn2[C@@H]1C2CC2(C(=O)OCCC(C)C)[C@@H](O)[C@H]1O` (single isomer, unassigned), with at most 30%. In series [5], `CNC(=O)[C@H]1O[C@@H](n2cnc3c(NCc4cccc(I)c4)nc(Cl)nc32)[C@H](O)[C@@H]1O` [NAMODENOSON] had a pEC50 of 5.85. Besides, the activity at 20 min on ABCG2 [1] was determined as 69.9%; at ABCG2 [2], 101%.

(Values after ChEMBL document CHEMBL5154735, “Interaction of A3 adenosine receptor ligands with the human multidrug transporter ABCG2” (Eur J Med Chem, 2022).)
